System: MS2 coat protein
Experiment: apparent Kd, MS2 coat protein; higher = weaker binding; RNA-MaP array; FMN 200 µM where present
Summary of the method: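 Apparent Kd: the median of filtered binding-curve fits from single clusters. Designs were transcribed on Illumina sequencing-chip clusters by stalled E. coli RNA polymerase and titrated with SNAP-549-labelled MS2 coat protein from 0.7 or 1.5 nM, doubling to 3 µM, in 100 mM Tris-HCl pH 7.5, 80 mM KCl, 4 mM MgCl2, BSA, DTT, yeast tRNA and Tween-20. Each series ran without and then with constant ligand, and green signal was normalised to red-channel RNA signal and control-cluster median Fmax.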

[1] = designed as: OFF switch for flavin mononucleotide, no ligand
[2] = ligand present: flavin mononucleotide, designed as: OFF switch for flavin mononucleotide
[3] = designed as: ON switch for flavin mononucleotide, no ligand
[4] = ligand present: flavin mononucleotide, designed as: ON switch for flavin mononucleotide

| Sequence | apparent Kd [1] [nM] | apparent Kd [2] [nM] | apparent Kd [3] [nM] | apparent Kd [4] [nM] |
| --- | --- | --- | --- | --- |
| UUGUUGUGUGGAGGAUAUACACUAAUUGUUAGCGUAGAAGGCCACAUGAGGAUCACCCAUGUCCGGGUUACUGCCUAAGGAGUG | 548 | 99.5 |  |  |
| GUGUCUUGGGAGAAGGCCGUAUGCAAAGCAUACGGAGGAUAUUCAUACCGGAAACGGACAUGAGGAUCACCCAUGUGGCACAAA |  |  | 947 | 34.8 |
| UUUUAACAUGAGGAUCACCCAUGUGAGGAUAUCGAAAUUUAUAUUUAUAUUUAUAAAUCGAGAAGGCACAUUUU | 110 | 99.1 |  |  |
| AUUAACUACAUAGGAUAUUGUUACAUGAGGAUCACCCAUGUUAUAUGGGAACUAGGAAUAUUUGUCAAGAAGGAUGUGGUUACA |  |  | 232 | 33 |
| AUAUAUAUAUCAGGAUAUGGACAGGCCUGUCCGUAUUGAGACAGUAACAUGAGGAUCACCCAUGUCCAGAAGGGAUAUAUAUAU | 51.5 | 59.2 |  |  |
| GAUGUAUUCGUAGGAUAUCCGUCGCCACCGUGUGGAGAAGGACGAACAUGAGGAUCACCCAUGUAUCAUGGUGUAGACGCUUUC | 63.6 | 70.9 |  |  |
| UUAAAUCAUGUAGGAUAUGCAUGGCGAAGCUACGCAGAAGGACAUGAGGAUCACCCAUGUUAGAGCUACCGAGUUCGGUGGCAA | 112 | 210 |  |  |
| GCCUUAUCUGUCAGGAUAUACAAUUUUUUUUUUUUGUAGAAGGGACAUGAGGAUCACCCAUGUACAUUACAUUG | 34 | 57.9 |  |  |
| AGAUAACACCAGAAGGACAUGAGGAUCACCCAUGUAGGAUAUGGGCAUCACUCGAGAAAGAAAAGACCAAAUGUACACGCGGUC |  |  | 91.7 | 9.27 |
| AGCUGUGGCCGAGGAUAUCUAUCCCAAAUAACCGAAAUAUAAUCGGACAUGAGGAUCACCCAUGUAGAGAAGGCGGUCUCAGCA |  | 35.1 |  |  |
| GGAUGACAAAGUCAUCCAAUACGAACAUGAGGAUCACCCAUGUAGGAUAUGCUACUCAAAGAGUAGCAGAAGGACAUGUGUCUU | 30 | 143 |  |  |
| AUUUUGUCAGGAUAUGACUAGUAGGACGAGAGUGCUACUACUUAGAAGGGACAUGAGGAUCACCCAUGUAUUCC | 16 | 17.4 |  |  |
| AUUAGGUCAGGAUAUACAUGAGGAUCACCCAUGUAGGUGGAACCUUUAUCGGGUGACCGUAGAAGGGACAUCAA | 41.1 | 76.3 |  |  |
| AUGCGGUCAGGAUAUGCAUGGCGGGACUUGCGUCGUGGCGUGGAGAAGGGACAUGAGGAUCACCCAUGUGGAGC | 53.5 | 50.4 |  |  |
| CCGGCUGCUGUGAGGAUAUGCCUGUGCGCCCGCGGGCAGAAGGCACAUGAGGAUCACCCAUGUCCUGCGGUCCC | 39 | 41.2 |  |  |
| AGCUGUGGCCGAGGAUAUCUGUCCCAUAAAACCGAAAUAUAAUCGGACAUGAGGAUCACCCAUGUAGAGAAGGCGGUCUCAGCA | 44.1 | 70.7 |  |  |
| UAUAUAUAGUAAGGAUAUGUAUAUAUUUUAGAAACAGAAGGUACUGACAUGAGGAUCACCCAUGUUUUAGUGUGGGCAUGUAGA | 69.2 | 89.7 |  |  |
| GGGUUACAUGAGGAUCACCCAUGUGAGGAUAUGAUACUAUGUACUUCGGUACAUAGUAUCAGAAGGCACAUCCC | 36.5 | 72.7 |  |  |
| CCCGUGUGUUAAGGAUAUGGCAGGCGCGUUGAACCAGAAGGUAGCACAUGAGGAUCACCCAUGUGAAUGCUCACGAAUCGAGCG | 31.3 | 26.8 |  |  |
| AAAUAGGCAGGAUAUACAUGAAAAUUAAAAAAAAAAAAAAAACAUGAGGAUCACCCAUGUAGAAGGGUCAAAAA | 97.5 | 92.9 |  |  |
| AAAUACGUUUCGUAGCAGUGUCAUCGAGAAGGCCCUGACAUGAGGAUCACCCAUGUUGUUACAUGGGAGGAUAUCGAUGAUAAA |  |  | 16.2 | 5.52 |
| UUACGUCCCGUUUACAUGAGGAUCACCCAUGUCGAAAGACAUGAGGAUAUGCUACCUAAUUGGUAGCAGAAGGCAUGGACGUCG |  |  | 306 | 312 |
| AUACAUGAGGAUCACCCAUGUUACUGGGUCUUAAUAGAUCGUAGAAGGAUGUUAUUAUAAAUUUCAUAGGAUAUACUAUUUUGU | 61.1 | 38.6 |  |  |

— the EternaBench riboswitch data
